From PubChem BioAssay
Hits are enriched below; roughly 0.38% of the tested compounds scored in any of these assays.
STK33 kinase inh: inhibitors of purified STK33 kinase, primary screen, biochemical, ADP-Glo luminescence, homogeneous, cell-free | Serine/threonine-protein kinase 33 (Homo sapiens), Q9BYT3 | MBP phosphorylation | inhibition, % at 10 µM | actives 0.073% (n = 320,000);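 active = inhibition at or above 25%, using the most active replicate where run in duplicate; inactive = inhibition below 25%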
procasp7 counter: procaspase-7 activators, primary screen, counter-screen for procaspase-3 activator project, biochemical, absorbance, HTS, human; actives 0.093% (n = 330,000); recombinant procaspase-7, Ac-DEVD-pNA absorbance 405 nm; D23A/D198A/D206A triple mutant, cannot self-cleave; scale: DMSO 0, 5 µM enzyme 100; AID 463210, 2010; activation, % at 8.5 µM;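 active = percent activation above the screen-wide mean plus 3 SD, cut at about 25% in these data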
Target sequence (P55210 whole entry D23A/D198A/D206A): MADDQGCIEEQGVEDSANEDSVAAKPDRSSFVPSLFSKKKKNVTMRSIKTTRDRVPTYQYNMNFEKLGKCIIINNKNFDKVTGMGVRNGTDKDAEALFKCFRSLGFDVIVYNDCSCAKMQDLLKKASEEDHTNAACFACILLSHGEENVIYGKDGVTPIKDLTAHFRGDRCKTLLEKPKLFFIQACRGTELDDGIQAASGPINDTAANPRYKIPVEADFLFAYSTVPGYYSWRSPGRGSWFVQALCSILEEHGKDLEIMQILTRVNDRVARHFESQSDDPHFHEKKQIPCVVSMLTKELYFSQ
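Test system: Procaspase-7 triple mutant (PC-7 D3A). Also added: Ac-DEVD-pNA substrate, 400 µM as added. Schedule: 1 h enzyme–compound preincubation and 2 h substrate reaction, both 25 °C. Signal: p-Nitroaniline absorbance at 405 nm, read at 0 and 120 min. Control set: low DMSO alone, high DMSO plus 5 µM PC-7.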
GSK3A inh: blockers of GSK3A enzyme activity – biochemical, luminescence, cell-free homogeneous, HTS, primary screen; Glycogen synthase kinase-3 alpha (Homo sapiens), P49840; GSK-3 alpha kinase, ADP-Glo luminescence, 60 min; inhibition, % at 10 µM; actives 0.1% (n = 320,000);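 active = more than half of replicates show inhibition above 20%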;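 also: GST-tagged GSK-3 alpha with peptide substrate and 25 µM ATP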
A1 inh: caspase 3/7 activation in MEF A1-2A-BIM cells, primary screen, A1 inhibitor project, cell-based, luminescence, HTS | Caspase-Glo 3/7 luminescence, 3 h; percent of clofoctol response, vehicle zero | caspase activation, % (no concentration beside the values) | actives 0.066% (n = 330,000) | AID 2462, 2010;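 active = over half of replicate activation scores above 10%, or exactly half above 10 with the replicate mean above 10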
GSK3B inh: human GSK3beta kinase inhibitors, primary screen, biochemical, cell-free homogeneous, HTS; Glycogen synthase kinase-3 beta (Homo sapiens), P49841; GST-GSK3beta kinase, ADP-Glo luminescence, 60 min; stronger effect = lower value; activity score (negative = inhibition), % at 10 µM; actives 0.038% (n = 300,000); AID 2097, 2009;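 active = more than half of replicate wells score below -50%, meaning over 50% inhibition versus plate controls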
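Assay system: GST-fused GSK3beta enzyme, cell-free / Medium: Tris pH 7.5 buffer with MgCl2, DTT, BSA, heparin / Also added: peptide substrate plus 25 µM ATP (final) / Compound: 10 µM single point / Timing: kinase reaction with compound 60 min at room temperature / Detection: ADP-Glo luminescence / Benchmarks: DMSO neutral wells and GW8510 at 20 µM as positive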
procasp3 activ: activators of human procaspase-3 D3A mutant, primary screen, biochemical, absorbance, PC-3 D3A mutant, single concentration; Caspase-3 (Homo sapiens), P42574; recombinant procaspase-3 D3A, Ac-DEVD-pNA absorbance 405 nm; activation, % at 8.5 µM; actives 0.11% (n = 330,000); AID 463141, 2010;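 active = activation above the mean of all tested compounds plus 3 SD, cut at about 21% in these data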
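Assay system – Procaspase-3 D3A mutant · Benchmarks – DMSO low control, extra-enzyme high control · Technique – 405 nm absorbance of p-nitroaniline, reads at 0 and 120 min · Doses – 8.5 µM nominal · Measure – % activation between DMSO and enzyme-spiked controls · Also added – Ac-DEVD-pNA chromogenic peptide substrate · Schedule – 1 h compound preincubation, 2 h substrate hydrolysis at 25 °C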
procasp7 triplic: procaspase-7 activators, counter-screen for procaspase-3 activator project, biochemical, absorbance, triplicate, human | shares compounds with procasp3 activ | 210 tested, under 10 active | recombinant procaspase-7, Ac-DEVD-pNA absorbance; asp23/198/206-to-Ala mutant, cannot self-cleave | AID 488941, 2010 | activation, % at 8.5 µM;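 active = mean activation above a set limit taken from an earlier procaspase-7 screen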
proCasp3 confirm: activators of human procaspase-3 D3A mutant, confirmation, biochemical, absorbance, PC-3 D3A mutant, triplicate; shares compounds with procasp3 activ; recombinant PC-3 D3A, Ac-DEVD-pNA absorbance 405 nm; 100% is higher-enzyme control; activation, % at 8.5 µM; actives 10% (n = 210); AID 488954, 2010;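 active = mean activation above a set limit carried over from the earlier primary screen, cut at about 22% in these data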
PC3 dual counter: procaspase-3 activators, counter-screen for dual procaspase-3/7 activator project, biochemical, absorbance, PC-3 D3A mutant, human | activation, % at 8.5 µM | shares compounds with procasp7 counter | recombinant PC-3 D3A, Ac-DEVD-pNA absorbance 405 nm; aspartates 9, 28, 175 changed to alanine; 100% = enzyme control | 290 tested, under 10 active;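 active = mean percent activation across triplicates above a set limit taken from the earlier primary procaspase-3 screen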
Procasp7 act: activation of procaspase-7 enzyme – biochemical, absorbance, human, dual procaspase-3/-7 activator project, confirmation; shares compounds with procasp7 counter; recombinant procaspase-7, Ac-DEVD-pNA absorbance 405 nm; D23A/D198A/D206A mutant that cannot self-cleave; 290 tested, under 10 active; activation, % at 8.5 µM;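 active = mean activation above a set limit carried over from the earlier primary screen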
A number is an active result; n = inactive; x = no result given.

SMILES	STK33 kinase inh	procasp7 counter	GSK3A inh	A1 inh	GSK3B inh	procasp3 activ	procasp7 triplic	proCasp3 confirm	others
COCCCn1c(N)c(C(=O)NCCC(C)C)c2nc3ccccc3nc21	n	n	n	n	n	32	n	n
CCOP(=O)(Cc1cc(C#N)oc1C)OCC	n	n	n	n	n	n	x	x
c1ccc(C2NCCc3[nH]cnc32)cc1 (stereo unspecified)	n	n	n	n	n	n	x	x
S=C1NCCN1	n	n	n	n	n	n	x	x
COCCOC(=O)c1c(N)n(Cc2ccccc2)c2nc3ccccc3nc12	n	n	n	n	n	n	x	x
CCCCn1c(N)c(C(=O)NCc2cccs2)c2nc3ccccc3nc21	n	n	n	n	n	46	n	n
Nc1c(C(=O)NCc2ccco2)c2nc3ccccc3nc2n1Cc1ccccc1	n	46	n	n	n	n	x	x	PC3 dual counter=n;Procasp7 act=n
Cc1ccc(-c2nc3ccccc3c(=O)n2-c2cccc(C)n2)cc1	n	n	n	n	n	44	n	n
CC[n+]1c(/C=C/C=C/c2ccc(N(C)C)cc2)sc2ccccc21	n	n	n	n	n	39	n	n
Cn1c(C(=O)O)c(CC(=O)N2CCN(Cc3ccccc3)CC2)c2ccccc21	n	n	n	n	n	n	x	x
CCCOC(=O)c1c(N)n(Cc2cccs2)c2nc3ccccc3nc12	n	n	n	n	n	48	n	n
